From ChEMBL document CHEMBL4689842, “EUbOPEN Chemogenomics Library wave 1” (2021)

Tested on: Fibroblast
Test: Multiplex assay against human fibroblast
Format: toxicity, cell-based
In short: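 Imaging took place on a CQ1 microscope at 37°C and 5% CO2 once compound had been added to live cells stained at seeding with Hoechst33342, BioTracker Green Microtubule Cytoskeleton Dye, MitoTracker Red and Annexin V Alexa Fluor 680. CellPathfinder machine-learning gating classed cells as Hoechst high-intensity objects or normal cells, classed normal cells as having healthy, pyknosed or fragmented nuclei, and classed pyknosed cells as mitotic or apoptotic. Tubulin, mitochondrial-mass and membrane-permeability phenotypes are per cents of the healthy-nucleus cells.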

[1] = 12 h, 1 µM, compound concentration 1 uM, replicate 1
[2] = 12 h, 1 µM, compound concentration 1 uM, replicate 2
[3] = 12 h, 10 µM, compound concentration 10 uM, replicate 1
[4] = 12 h, 10 µM, compound concentration 10 uM, replicate 2
[5] = 24 h, 1 µM, compound concentration 1 uM, replicate 1
[6] = 24 h, 1 µM, compound concentration 1 uM, replicate 2
[7] = 24 h, 10 µM, compound concentration 10 uM, replicate 1
[8] = 24 h, 10 µM, compound concentration 10 uM, replicate 2
[9] = 48 h, 1 µM, compound concentration 1 uM, replicate 1
[10] = 48 h, 1 µM, compound concentration 1 uM, replicate 2
[11] = 48 h, 10 µM, compound concentration 10 uM, replicate 1
[12] = 48 h, 10 µM, compound concentration 10 uM, replicate 2

Cl.Oc1ccc2c3c1O[C@H]1c4[nH]c5c(c4C[C@@]4(O)[C@@H](C2)N(CC2CC2)CC[C@]314)C[C@@]1(O)[C@H]2Cc3ccc(O)c4c3[C@@]1(CCN2CC1CC1)[C@H]5O4
Population Apoptotic (%) [1]: 71%
Population Fragmented Nuclei (%) [1]: 27%
Population Healthy Nuclei (%) [1]: 40%
Population Hoechst High Intensity Objects (%) [1]: 15%
Population Membrane Permeable-Phenotype (%) [1]: 20%
Population Mitochondria Different-Phenotype (%) [1]: 11%
Population Mitotic Cells (%) [1]: 28%
Population Normal (%) [1]: 84%
Population Pyknosed Nuclei (%) [1]: 32%
Population Tubulin-Different-Phenotype (%) [1]: 31%
Total Cell Count [1]: 103
Population Apoptotic (%) [2]: 42%
Population Fragmented Nuclei (%) [2]: 3%
Population Healthy Nuclei (%) [2]: 86%
Population Hoechst High Intensity Objects (%) [2]: 9%
Population Membrane Permeable-Phenotype (%) [2]: 10%
Population Mitochondria Different-Phenotype (%) [2]: 19%
Population Mitotic Cells (%) [2]: 57%
Population Normal (%) [2]: 90%
Population Pyknosed Nuclei (%) [2]: 10%
Population Tubulin-Different-Phenotype (%) [2]: 17%
Total Cell Count [2]: 97
Population Apoptotic (%) [3]: 69%
Population Fragmented Nuclei (%) [3]: 23%
Population Healthy Nuclei (%) [3]: 47%
Population Hoechst High Intensity Objects (%) [3]: 8%
Population Membrane Permeable-Phenotype (%) [3]: 25%
Population Mitochondria Different-Phenotype (%) [3]: 5%
Population Mitotic Cells (%) [3]: 30%
Population Normal (%) [3]: 91%
Population Pyknosed Nuclei (%) [3]: 28%
Population Tubulin-Different-Phenotype (%) [3]: 41%
Total Cell Count [3]: 173
Population Apoptotic (%) [4]: 93%
Population Fragmented Nuclei (%) [4]: 12%
Population Healthy Nuclei (%) [4]: 48%
Population Hoechst High Intensity Objects (%) [4]: 7%
Population Membrane Permeable-Phenotype (%) [4]: 52%
Population Mitochondria Different-Phenotype (%) [4]: 26%
Population Mitotic Cells (%) [4]: 6%
Population Normal (%) [4]: 92%
Population Pyknosed Nuclei (%) [4]: 38%
Population Tubulin-Different-Phenotype (%) [4]: 89%
Total Cell Count [4]: 73
Population Apoptotic (%) [5]: 66%
Population Fragmented Nuclei (%) [5]: 19%
Population Healthy Nuclei (%) [5]: 51%
Population Hoechst High Intensity Objects (%) [5]: 14%
Population Membrane Permeable-Phenotype (%) [5]: 27%
Population Mitochondria Different-Phenotype (%) [5]: 2%
Population Mitotic Cells (%) [5]: 33%
Population Normal (%) [5]: 85%
Population Pyknosed Nuclei (%) [5]: 29%
Population Tubulin-Different-Phenotype (%) [5]: 43%
Total Cell Count [5]: 84
Population Apoptotic (%) [6]: 25%
Population Fragmented Nuclei (%) [6]: 3%
Population Healthy Nuclei (%) [6]: 91%
Population Hoechst High Intensity Objects (%) [6]: 4%
Population Membrane Permeable-Phenotype (%) [6]: 10%
Population Mitochondria Different-Phenotype (%) [6]: 13%
Population Mitotic Cells (%) [6]: 75%
Population Normal (%) [6]: 95%
Population Pyknosed Nuclei (%) [6]: 4%
Population Tubulin-Different-Phenotype (%) [6]: 18%
Total Cell Count [6]: 94
Population Apoptotic (%) [7]: 65%
Population Fragmented Nuclei (%) [7]: 18%
Population Healthy Nuclei (%) [7]: 62%
Population Hoechst High Intensity Objects (%) [7]: 15%
Population Membrane Permeable-Phenotype (%) [7]: 25%
Population Mitochondria Different-Phenotype (%) [7]: 3%
Population Mitotic Cells (%) [7]: 34%
Population Normal (%) [7]: 84%
Population Pyknosed Nuclei (%) [7]: 19%
Population Tubulin-Different-Phenotype (%) [7]: 27%
Total Cell Count [7]: 178
Population Apoptotic (%) [8]: 76%
Population Fragmented Nuclei (%) [8]: 13%
Population Healthy Nuclei (%) [8]: 58%
Population Hoechst High Intensity Objects (%) [8]: 13%
Population Membrane Permeable-Phenotype (%) [8]: 48%
Population Mitochondria Different-Phenotype (%) [8]: 33%
Population Mitotic Cells (%) [8]: 23%
Population Normal (%) [8]: 86%
Population Pyknosed Nuclei (%) [8]: 28%
Population Tubulin-Different-Phenotype (%) [8]: 77%
Total Cell Count [8]: 91
Population Apoptotic (%) [9]: 60%
Population Fragmented Nuclei (%) [9]: 26%
Population Healthy Nuclei (%) [9]: 52%
Population Hoechst High Intensity Objects (%) [9]: 16%
Population Membrane Permeable-Phenotype (%) [9]: 32%
Population Mitochondria Different-Phenotype (%) [9]: 5%
Population Mitotic Cells (%) [9]: 40%
Population Normal (%) [9]: 83%
Population Pyknosed Nuclei (%) [9]: 21%
Population Tubulin-Different-Phenotype (%) [9]: 43%
Total Cell Count [9]: 85
Population Apoptotic (%) [10]: 75%
Population Fragmented Nuclei (%) [10]: 16%
Population Healthy Nuclei (%) [10]: 78%
Population Hoechst High Intensity Objects (%) [10]: 7%
Population Membrane Permeable-Phenotype (%) [10]: 18%
Population Mitochondria Different-Phenotype (%) [10]: 0%
Population Mitotic Cells (%) [10]: 25%
Population Normal (%) [10]: 92%
Population Pyknosed Nuclei (%) [10]: 4%
Population Tubulin-Different-Phenotype (%) [10]: 26%
Total Cell Count [10]: 103
Population Apoptotic (%) [11]: 61%
Population Fragmented Nuclei (%) [11]: 31%
Population Healthy Nuclei (%) [11]: 55%
Population Hoechst High Intensity Objects (%) [11]: 18%
Population Membrane Permeable-Phenotype (%) [11]: 30%
Population Mitochondria Different-Phenotype (%) [11]: 6%
Population Mitotic Cells (%) [11]: 38%
Population Normal (%) [11]: 81%
Population Pyknosed Nuclei (%) [11]: 12%
Population Tubulin-Different-Phenotype (%) [11]: 34%
Total Cell Count [11]: 172
Population Apoptotic (%) [12]: 66%
Population Fragmented Nuclei (%) [12]: 29%
Population Healthy Nuclei (%) [12]: 66%
Population Hoechst High Intensity Objects (%) [12]: 10%
Population Membrane Permeable-Phenotype (%) [12]: 14%
Population Mitochondria Different-Phenotype (%) [12]: 1%
Population Mitotic Cells (%) [12]: 33%
Population Normal (%) [12]: 89%
Population Pyknosed Nuclei (%) [12]: 3%
Population Tubulin-Different-Phenotype (%) [12]: 41%
Total Cell Count [12]: 94
